{"data": "Measurements pooled from the literature", "note": "Protocols differ between the studies behind these lines."}
{"SMILES": "COC(=O)c1cc(-c2cccc(NC(=O)Nc3ccc(F)c(F)c3)c2)on1", "organism": "Acinetobacter baumannii", "assay": "microbial growth, broth dilution", "test system": "BAA1605", "measurement": "MIC", "result": "> 64 µg/mL"}
{"SMILES": "CSc1ccc(/C=C/c2cc(/C=C3\\Sc4ccccc4N3CCCN3CCCC3)c3ccccc3[n+]2C)cc1.[I-]", "organism": "Acinetobacter baumannii", "assay": "microbial growth, broth dilution", "test system": "ATCC19606", "conditions": "drug-resistant strain", "measurement": "MIC", "result": "64 µg/mL"}
{"SMILES": "CC1SC2(CCCC2)N(NC(=O)c2[nH]c3ccc(Cl)cc3c2-c2ccccc2)C1=O (stereo not shown)", "organism": "Enterovirus B", "assay": "viral replication, inhibitor", "test system": "Vero, B4", "measurement": "EC50", "result": "> 100 µM"}
{"SMILES": "CC(=O)C1=C(O)C(CC(C)C)NC1=O (stereo not shown)", "organism": "Proteus mirabilis", "assay": "microbial growth", "test system": "ATCC25933", "measurement": "MIC", "result": "> 200 µg/mL"}
{"SMILES": "COC(=O)c1cc(-c2cccc(NC(=O)Nc3ccc(C)cc3)c2)on1", "organism": "Acinetobacter baumannii", "assay": "microbial growth, broth dilution", "test system": "BAA1605", "measurement": "MIC", "result": "> 64 µg/mL"}
{"SMILES": "C=C1/C(=C\\C=C2/CCC[C@]3(C)[C@@H]([C@H](C)CCCC(C)(C)O)CC[C@@H]23)C[C@@H](O)C[C@@H]1O", "organism": "Hepatitis C virus", "assay": "viral replication, inhibitor, luciferase", "test system": "BM4-5, GETYPE1B", "conditions": "72 h, replicon", "measurement": "EC50", "result": "3.19 µM"}
{"SMILES": "COC(=O)c1cc(-c2cccc(NC(=O)Nc3cc(OC)ccc3OC)c2)on1", "organism": "Acinetobacter baumannii", "assay": "microbial growth, broth dilution", "test system": "BAA1605", "measurement": "MIC", "result": "> 64 µg/mL"}
{"SMILES": "CC1CCCC2(C1)SCC(=O)N2NC(=O)c1[nH]c2ccc(Cl)cc2c1-c1ccccc1 (stereo not shown)", "organism": "Enterovirus B", "assay": "viral replication, inhibitor", "test system": "Vero, B4", "measurement": "EC50", "result": "> 100 µM"}
{"SMILES": "COC(=O)c1cc(-c2cccc(NC(=S)Nc3ccc(F)cc3)c2)on1", "organism": "Acinetobacter baumannii", "assay": "microbial growth, broth dilution", "test system": "BAA1605", "measurement": "MIC", "result": "> 64 µg/mL"}
{"SMILES": "NC(=O)c1ncn([C@@H]2O[C@H](CO)[C@@H](O)[C@H]2O)n1", "organism": "Enterovirus B", "assay": "viral replication, inhibitor", "test system": "Vero, B4", "measurement": "EC50", "result": "> 250 µM"}
{"SMILES": "Cc1c(NN=C(C#N)C2=NC(=O)CS2)c(=O)n(-c2ccccc2)n1C", "organism": "Acinetobacter baumannii", "assay": "microbial growth, well diffusion", "conditions": "100000 µg/mL", "measurement": "inhibition zone", "result": "27 mm"}
{"SMILES": "C[n+]1c(/C=C/c2ccc(O)cc2)cc(/C=C2\\Sc3ccccc3N2CCCN2CCCC2)c2ccccc21.[I-]", "organism": "Acinetobacter baumannii", "assay": "microbial growth, broth dilution", "test system": "ATCC19606", "conditions": "drug-resistant strain", "measurement": "MIC", "result": "> 64 µg/mL"}
{"SMILES": "CCCC1CCC2(CC1)SC(C)C(=O)N2NC(=O)c1[nH]c2ccc(Cl)cc2c1-c1ccccc1 (stereo not shown)", "organism": "Enterovirus B", "assay": "viral replication, inhibitor", "test system": "Vero, B4", "measurement": "EC50", "result": "> 100 µM"}
{"SMILES": "C=C1CC[C@H](O)C/C1=C/C=C1\\CCC[C@]2(C)[C@@H]([C@H](C)/C=C/[C@H](C)C(C)C)CC[C@@H]12", "organism": "Hepatitis C virus", "assay": "viral replication, inhibitor, luciferase", "test system": "GETYPE2A", "conditions": "5 days, replicon", "measurement": "EC50", "result": "13 µM"}
{"SMILES": "CO[C@H]1/C=C/O[C@@]2(C)Oc3c(C)c(O)c4c(O)c(c(/C=N/N5CCN(C)CC5)c(O)c4c3C2=O)NC(=O)/C(C)=C\\C=C\\[C@H](C)[C@H](O)[C@@H](C)[C@@H](O)[C@@H](C)[C@H](OC(C)=O)[C@@H]1C", "organism": "Acinetobacter baumannii", "assay": "microbial growth, broth dilution", "test system": "ATCC19606", "conditions": "drug-resistant strain", "measurement": "MIC", "result": "1 µg/mL"}
{"SMILES": "CCC1CCC2(CC1)SCC(=O)N2NC(=O)c1[nH]c2ccc(Cl)cc2c1-c1ccccc1 (stereo not shown)", "organism": "Enterovirus B", "assay": "viral replication, inhibitor", "test system": "Vero, B4", "measurement": "EC50", "result": "> 100 µM"}
{"SMILES": "COC(=O)c1cc(-c2cccc(NC(=O)Nc3ccccc3)c2)on1", "organism": "Acinetobacter baumannii", "assay": "microbial growth, broth dilution", "test system": "BAA1605", "measurement": "MIC", "result": "> 64 µg/mL"}
{"SMILES": "CC1CCC2(CC1)SC(C)C(=O)N2NC(=O)c1[nH]c2ccc(Cl)cc2c1-c1ccccc1 (stereo not shown)", "organism": "Enterovirus B", "assay": "viral replication, inhibitor", "test system": "Vero, B4", "measurement": "EC50", "result": "> 100 µM"}
{"SMILES": "COC(=O)c1cc(-c2cccc(NC(=O)Nc3cccc(C(F)(F)F)c3)c2)on1", "organism": "Acinetobacter baumannii", "assay": "microbial growth, broth dilution", "test system": "BAA1605", "measurement": "MIC", "result": "> 64 µg/mL"}
{"SMILES": "C=C1CC[C@H](O)C/C1=C/C=C1\\CCC[C@]2(C)[C@@H]([C@H](C)CCCC(C)C)CC[C@@H]12", "organism": "Hepatitis C virus", "assay": "viral replication, inhibitor, luciferase", "test system": "BM4-5, GETYPE1B", "conditions": "72 h, replicon", "measurement": "EC50", "result": "6.1 µM"}
{"SMILES": "COc1cccc(OC)c1C(=O)N[C@@H]1C(=O)N2[C@@H]1SC(C)(C)[C@@H]2C(=O)O", "organism": "Acinetobacter baumannii", "assay": "microbial growth, broth dilution", "test system": "ATCC19606", "conditions": "drug-resistant strain", "measurement": "MIC", "result": "> 256 µg/mL"}
{"SMILES": "CCCCCCNC(=S)Nc1cccc(-c2cc(C(=O)OC)no2)c1", "organism": "Acinetobacter baumannii", "assay": "microbial growth, broth dilution", "test system": "BAA1605", "measurement": "MIC", "result": "> 64 µg/mL"}
{"SMILES": "COc1nc(N)nc2c1ncn2[C@@H]1O[C@H](COP(=O)(N[C@@H](C)C(=O)OCC(C)(C)C)Oc2cccc3ccccc23)[C@@H](O)[C@@]1(C)O (stereo partly shown)", "organism": "Hepatitis C virus", "assay": "viral replication, inhibitor", "test system": "GETYPE1A", "conditions": "96 h, replicon", "measurement": "EC90", "result": "0.004 µM"}
{"SMILES": "CCC1CCC2(CC1)SC(C)C(=O)N2NC(=O)c1[nH]c2ccc(Cl)cc2c1-c1ccccc1 (stereo not shown)", "organism": "Enterovirus B", "assay": "viral replication, inhibitor", "test system": "Vero, B4", "measurement": "EC50", "result": "> 100 µM"}
{"SMILES": "C[n+]1c(/C=C/c2c[nH]c3ccccc23)cc(/C=C2\\Sc3ccccc3N2CCCN2CCOCC2)c2ccccc21.[I-]", "organism": "Acinetobacter baumannii", "assay": "microbial growth, broth dilution", "test system": "ATCC19606", "conditions": "drug-resistant strain", "measurement": "MIC", "result": "> 64 µg/mL"}
{"SMILES": "COC(=O)N[C@H](C(=O)N1CCC[C@H]1c1ncc(-c2ccc(-c3cnc([C@@H]4CCCN4C(=O)[C@@H](NC(=O)OC)C(C)C)[nH]3)cc2)[nH]1)C(C)C", "organism": "Hepatitis C virus", "assay": "viral replication, inhibitor", "test system": "Huh-7, GETYPE1B", "conditions": "replicon", "measurement": "EC90", "result": "> 0.001 µM"}
{"SMILES": "COC(=O)c1cc(-c2cccc(NC(=O)Nc3c(C)cccc3C)c2)on1", "organism": "Acinetobacter baumannii", "assay": "microbial growth, broth dilution", "test system": "BAA1605", "measurement": "MIC", "result": "> 64 µg/mL"}
{"SMILES": "CC(C)(C)C1CCC2(CC1)SCC(=O)N2NC(=O)c1[nH]c2ccc(Cl)cc2c1-c1ccccc1 (stereo not shown)", "organism": "Enterovirus B", "assay": "viral replication, inhibitor", "test system": "Vero, B4", "measurement": "EC50", "result": "> 100 µM"}
